Bioassay records from PubChem BioAssay.
Hits are enriched below; roughly 5.1% of the tested compounds scored in any of these assays.
STAT1 blocker – STAT1 signaling inhibition; NIH 3T3 STAT1-luciferase reporter, IFN-gamma, luminescence; inhibition, % at 5.5 µM; hit rate 0.35% among 200,000;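 active = inhibition above a set limit, the mean inhibition across all tested compounds plus 3 SD, cut at about 34% in these data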
NF-kB expr up – raises NF-kB expression in human neuronal cells; NF-kB reporter expression; active compounds read high; fold change at 12.5 µM; hit rate 1.6% among 190,000; in the data active = fold change above about 3.3
STAT3 act – STAT3 signaling activation; U3A cells, IL-6 STAT3-luciferase reporter, luminescence; 100% = signal with IL-6 EC80 alone; activation (% of control), % at 5.6 µM; hit rate 0.91% among 190,000;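 active = activation above the screen-wide mean of compound activation plus 3 SD, cut at about 130% in these data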
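Material: STAT3-luciferase reporter U3A cells. Controls: IL-6-treated wells, 100% activation. Read-out: % activation versus median of IL-6-stimulated wells. Probe or stimulus: IL-6 stimulus at 33 ng/mL final. Timing: compound 1 h, then IL-6 6 h at 37 °C. Signal: reporter luminescence signal.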
STAT3 inh – inhibitors of IL-6 induced STAT3 signaling; U3A cells, IL-6 STAT3-luciferase reporter, luminescence; host cell line lacks STAT1; AID 862; hit rate 0.89% among 190,000; inhibition, % at 5.5 µM;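 active = inhibition above the mean inhibition across all screened compounds plus 3 SD, cut at about 44% in these data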
STAT1 act – increases IFN-gamma driven STAT1 reporter signal. NIH 3T3 STAT1-luciferase reporter, luminescence; 100% = IFN-gamma alone, no compound. activation (% of control), % at 5.5 µM. hit rate 2.6% among 200,000. AID 932;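 active = activation above the screen-wide mean activation plus 3 SD, cut at about 130% in these data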
APP 5'UTR act – activates APP 5'UTR luciferase reporter | SH-SY5Y APP 5'UTR luciferase reporter, luminescence; zero percent = DMSO vehicle wells | activation, % at 2 µM | hit rate 1% among 190,000 | AID 1276;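 active = activation above a set limit, based on mean plus 3 SD of controls, cut at about 140% in these data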
Numbers stand for hits; . = inactive; / = no result given.

SMILES	STAT1 blocker	NF-kB expr up	STAT3 act	STAT3 inh	STAT1 act	APP 5'UTR act
CC(=O)c1c(C)[nH]c(C(=O)OCc2c(F)cccc2Cl)c1C	.	.	.	.	.	.
O=C(Nc1ccc(F)cc1)c1ccccc1F	.	.	.	.	.	.
O=[N+]([O-])c1ccc(-c2cc(-c3ccc(Cl)cc3)n[nH]2)cc1	.	.	.	.	138	.
COc1ccccc1N/N=C(\C#N)C(=N)N1CCOCC1	.	.	.	.	.	.
Cc1cccc(C(=O)NC(NCCc2ccccc2)C(Cl)(Cl)Cl)c1 (stereo not drawn)	.	.	.	.	.	.
O=C(NCCO)C1COc2ccccc2O1 (stereo not drawn)	.	/	.	.	.	.
O=c1[nH]c(-c2ccco2)nc2sc3c(c12)CCCC3	.	5.8	.	.	149	154
N/C(=N\OC(=O)c1ccc2ccccc2c1)c1ccncc1	.	.	.	.	147.8	149.2
O=C(c1cc2c(=O)n3ccccc3nc2s1)N1CCOCC1	.	.	.	.	131	.
Cc1ccc(S(=O)(=O)c2nc(-c3ccccc3)oc2NCCN2CCOCC2)cc1	.	.	.	.	.	.
Cc1nn(C)c(Cl)c1C(N)=O	.	.	.	.	.	.
N#C/C(=N\Nc1ccccc1)C(=N)N1CCCCC1	.	4.5	.	.	129	.
Cc1cccc(C)c1OCc1nc2ccccc2c(=O)n1/N=C/c1ccc(OCC(=O)O)cc1	.	.	.	.	.	.
CC(C)CNC(=O)NC1(C(F)(F)F)Oc2ccccc2O1	.	.	.	.	.	.
CC1CC(=O)NN=C1c1ccc(N)c([N+](=O)[O-])c1 (stereo not drawn)	.	.	.	.	.	.
CCCCCn1cnc2sc(CC)cc2c1=O	.	.	.	.	144	.
CCN(CCn1cccn1)C(=O)CC1C(=O)NCCN1Cc1ccc(F)c(F)c1 (stereo not drawn)	.	.	.	.	.	.
COc1ccc(CC(=O)NCc2cccs2)cc1OC	.	.	.	.	.	.
Oc1ccc(Br)cc1-c1cc(-c2ccccc2F)[nH]n1	.	.	134	.	.	.
COc1cc(OC)cc(C(=O)Nc2nc3ccccc3[nH]2)c1	.	.	.	.	131	.
COc1ccc(C(=O)NNC(=S)Nc2ccccc2)cc1	.	6.5	.	.	130	141
Cc1nn(CCC#N)c2nc(-c3ccccc3)cc(C(F)(F)F)c12	.	.	.	.	.	.
COC(=O)c1cccc(COC(=O)c2cccnc2SC)c1	.	3.5	.	.	.	.
O=C(NCCCO)c1nc2ccccc2s1	.	.	.	.	.	.
CN(C)c1ccc(C(=O)/C=C/c2ccccc2)cc1	.	4.9	.	.	138	140
SMILES	STAT1 blocker	NF-kB expr up	STAT3 act	STAT3 inh	STAT1 act	APP 5'UTR act
c1csc(CSc2nc3ccccc3s2)c1	.	.	.	.	145.0	.
CC(C)OC(=O)CC1C(=O)NCCN1C(=S)NC(=O)c1ccccc1Cl (stereo not drawn)	.	.	.	.	.	.
O=C(O)CCC(=O)Nc1nc2ccccc2s1	.	.	.	.	.	.
Cc1cccc(NC(=S)N/N=C/c2c[nH]c3ccccc23)c1	.	.	.	.	132	.
Nn1c(SCc2ccccc2)nc2c(cnn2-c2ccccc2)c1=O	.	.	.	.	135.0	.
Cc1ccc(C(=O)Nc2ccc(Br)c(C(F)(F)F)c2)cc1	.	.	.	.	143	.
O=C(COc1cc(F)ccc1[N+](=O)[O-])Nc1cccc(Br)c1	.	.	.	.	128.9	.
C(=N\N=C\c1cccnc1)/c1cccnc1	.	.	.	.	.	.
Cc1ccc(C)c(S(=O)(=O)NC(C)C(=O)Nc2ccc(-c3nc4ccccc4s3)cc2)c1 (stereo not drawn)	.	.	.	.	131	.
CC(=O)c1cccc(NC(=S)N2c3ccccc3CC2C)c1 (stereo not drawn)	.	.	.	.	.	.
CCN(C(=O)c1ccco1)c1nnc(-c2ccc(OC)cc2)s1	.	3.6	.	.	.	.
Cc1ccc(/C=N/Nc2nnc(Cl)c3ccccc23)cc1	.	9.31	.	.	130.6	159.4
COc1ccc(-n2c(-c3ccccc3)nnc2-c2ccc(Cl)cc2)cc1	.	.	.	.	.	.
CNC(=O)CSc1ncnc2c1cnn2-c1ccccc1	.	.	.	.	.	.
Cc1cc(C)n(CCOc2nonc2N)n1	.	.	.	.	.	.
CCSc1nnc(NC(=O)c2cc(C)nc3ccccc23)s1	.	.	.	.	.	.
O=C(COc1ccc(Cl)cc1Cl)Nc1ccccn1	89	.	.	111	.	.
Cc1nn(-c2ccccc2)c(Cl)c1/C=N/NC(=O)c1ccccc1NS(=O)(=O)c1cccs1	.	.	.	.	.	.
Cc1cc2c(nc1C)CCCN2C[C@@H](C)O/N=C1/[C@H]2CCn3c(=O)n(-c4ccccc4)c(=O)n3[C@H]2[C@H](O)[C@@H]2O[C@H]12	.	3.4	.	.	.	.
CCc1nnc(NC(=O)/C=C/c2ccco2)s1	.	.	.	.	.	.
CCN(CC)c1ccc(/C=C2/C(=O)c3ccc(C(=O)O)cc3C2=O)cc1	.	.	.	.	129.5	.
CCc1ccc2oc(-c3cc(N=Cc4cccc(OC)c4O)ccc3O)nc2c1	.	4.2	.	.	.	162
CCN(CC)C(=O)C[n+]1ccc(C(N)=O)cc1	.	.	.	.	.	.
O=C1NC2(CCCC2)Oc2ccccc21	.	3.5	.	.	.	.
N/C(=N\OC(=O)/C=C/c1ccccc1Cl)c1ccncc1	.	3.8	.	.	.	235
SMILES	STAT1 blocker	NF-kB expr up	STAT3 act	STAT3 inh	STAT1 act	APP 5'UTR act
C(=C\c1ccccc1)/CSc1ccccn1	.	.	.	.	136	.
Cc1ccc(NC(=S)NCCc2ccccc2)nc1	.	.	.	.	136.5	.
CCOC(=O)CNC(=O)CSc1nnc(SCC(=O)NCC(=O)OCC)s1	.	.	.	.	.	.
CC12CCC(C/C1=N/NC(=O)Nc1ccccc1)C2(C)C (stereo not drawn)	.	.	.	.	.	.
COc1ccc(-c2cc(=Nc3ccc(C(=O)O)cc3)c3cc(C)ccc3o2)cc1	.	.	.	.	.	209
CCN1CCN(CCOc2ccc(Cl)cc2)CC1	.	.	.	.	.	.
O=C(Nc1ccccc1)N1CCOCC1	.	.	.	.	.	.
CCC(=O)Nc1cc2nn(-c3ccccc3)nc2cc1Cl	.	.	.	.	144	.
COc1ccc2nc(SCC(=O)c3ccco3)[nH]c2c1	.	.	.	.	130	.
COc1ccccc1CNC(=O)COc1ccc([N+](=O)[O-])cc1	.	.	.	.	.	.
O=C(CC1NCCc2ccccc21)Nc1ccc(Cl)cc1 (stereo not drawn)	.	.	133.0	.	.	.
COCCn1cnnc1SCC(=O)Nc1cccc(S(=O)(=O)N(C)c2ccccc2)c1	.	.	.	.	.	.
